Measured values taken from ChEMBL document CHEMBL4414557, “Labdanes, Withanolides, and Other Constituents from Physalis nicandroides” (J Nat Prod, 2019).
Activity calls are given as the source filed them. No cut-off for these calls is given here.

Legend:
[1] = tested on: Saccharomyces cerevisiae; assay: Inhibition of yeast alpha-glucosidase type 1 at 100 uM using p-Nitrophenyl alpha-D-glucopyranoside as substrate preincubated for 10 mins followed by incubation with substrate for 15 mins and measured after 5 mins by microplate reader analysis
Outline: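 Sample in DMSO–H2O 1:1 added to PBS (67 mM, pH 6.8) with glutathione (3 mM in PBS) and enzyme (0.2 U mL−1 in PBS), preincubated 10 min at 37 °C. p-Nitrophenyl α-D-glucopyranoside (23.2 mM in PBS) then added, 15 min at 37 °C with agitation. Stopped with 1 M Na2CO3, read at 405 nm after 5 min. Percent inhibition versus negative control, triplicate. Quercetin positive control.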

[2] = molecular target: Acetylcholinesterase (Electrophorus electricus) (UniProt O42275); assay: Activation of Electrophorus electricus AChE at 100 uM using acetylthiocholine iodide as substrate preincubated for 30 mins followed by substrate addition and measured after 5 mins by Ellman's method relative to control
Chain of Acetylcholinesterase (Electrophorus electricus) (O42275 24-633 limits assumed): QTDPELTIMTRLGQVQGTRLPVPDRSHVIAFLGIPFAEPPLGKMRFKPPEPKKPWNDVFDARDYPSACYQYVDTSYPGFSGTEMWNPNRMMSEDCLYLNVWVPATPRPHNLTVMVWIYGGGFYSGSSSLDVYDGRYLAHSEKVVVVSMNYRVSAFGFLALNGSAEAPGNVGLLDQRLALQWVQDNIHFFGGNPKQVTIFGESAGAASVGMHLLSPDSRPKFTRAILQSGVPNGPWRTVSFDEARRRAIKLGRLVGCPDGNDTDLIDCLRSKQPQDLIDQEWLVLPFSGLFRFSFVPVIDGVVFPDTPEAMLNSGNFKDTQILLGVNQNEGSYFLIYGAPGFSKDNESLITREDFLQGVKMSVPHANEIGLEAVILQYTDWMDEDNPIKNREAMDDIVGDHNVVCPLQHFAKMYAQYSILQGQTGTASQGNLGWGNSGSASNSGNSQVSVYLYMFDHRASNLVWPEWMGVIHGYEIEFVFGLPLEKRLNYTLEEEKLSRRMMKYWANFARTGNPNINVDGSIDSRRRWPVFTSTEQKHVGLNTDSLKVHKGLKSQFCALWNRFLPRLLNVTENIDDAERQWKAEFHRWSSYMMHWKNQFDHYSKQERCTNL

[3] = tested on: Saccharomyces cerevisiae; assay: Activation of yeast alpha-glucosidase type 1 at 100 uM using p-Nitrophenyl alpha-D-glucopyranoside as substrate preincubated for 10 mins followed by incubation with substrate for 15 mins and measured after 5 mins by microplate reader analysis relative to control
Outline: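 Yeast α-glucosidase type I (25 μL, 0.2 U mL−1 in PBS) with glutathione (25 μL, 3 mM) in phosphate buffer (67 mM, pH 6.8). Samples were added in DMSO–H2O 1:1 and preincubated 10 min at 37 °C. Then p-nitrophenyl α-D-glucopyranoside (25 μL, 23.2 mM) was added, 15 min at 37 °C with agitation. Stopped with 1 M Na2CO3; A405 read. % vs negative control; triplicate, mean ± SD.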

[4] = molecular target: Acetylcholinesterase (Electrophorus electricus) (UniProt O42275); assay: Inhibition of Electrophorus electricus AChE at 100 uM using acetylthiocholine iodide as substrate preincubated for 30 mins followed by substrate addition and measured after 5 mins by Ellman's method relative to control
[5] = molecular target: Acetylcholinesterase (Electrophorus electricus, UniProt O42275); assay: Inhibition of Electrophorus electricus AChE using acetylthiocholine iodide as substrate preincubated for 30 mins followed by substrate addition and measured after 5 mins by Ellman's method
Chain of Acetylcholinesterase (O42275 whole entry): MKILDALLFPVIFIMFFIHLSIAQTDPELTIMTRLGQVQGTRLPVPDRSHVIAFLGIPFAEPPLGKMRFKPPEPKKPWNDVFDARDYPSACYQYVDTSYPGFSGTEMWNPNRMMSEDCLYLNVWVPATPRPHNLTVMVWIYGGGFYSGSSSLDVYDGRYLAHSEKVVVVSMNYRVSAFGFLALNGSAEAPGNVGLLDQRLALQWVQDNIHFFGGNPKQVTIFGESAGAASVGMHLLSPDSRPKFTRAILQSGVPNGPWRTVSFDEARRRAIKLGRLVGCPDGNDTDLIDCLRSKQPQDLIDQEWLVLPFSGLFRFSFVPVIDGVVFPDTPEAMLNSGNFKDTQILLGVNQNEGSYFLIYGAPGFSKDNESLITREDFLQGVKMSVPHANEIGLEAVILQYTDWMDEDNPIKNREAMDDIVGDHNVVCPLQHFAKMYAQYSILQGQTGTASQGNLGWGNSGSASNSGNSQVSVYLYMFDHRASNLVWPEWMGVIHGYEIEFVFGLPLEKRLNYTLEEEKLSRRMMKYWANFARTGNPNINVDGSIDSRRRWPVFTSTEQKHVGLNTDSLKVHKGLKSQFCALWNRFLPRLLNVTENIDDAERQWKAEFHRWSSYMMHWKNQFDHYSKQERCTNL

Row | SMILES | inhibition [1] | Activity [2] [%] | Activity [3] [%] | inhibition [4] [%] | IC50 [5] [µM]
1 | CC(=O)O[C@H]1C[C@H]([C@@](C)(O)[C@H]2CC(C)=C(C)C(=O)O2)[C@@]2(C)CC[C@H]3[C@@H](C[C@@H](OC(C)=O)[C@@]4(Cl)CC=CC(=O)[C@]34C)[C@@]12O | Active | 6.7 to 96 | – | – | –
2 | C=C1CC[C@H]2C(C)(C)CCC[C@]2(C)[C@H]1C[C@H](O[C@@H]1O[C@H](CO)[C@@H](O)[C@H](O)[C@H]1O)/C(C)=C/COC(=O)CC(C)C | – | 6.7 to 96 | 1.1 to 29.4 | – | –
3 | C=C(CC[C@@H]1[C@@]2(C)CCCC(C)(C)[C@@H]2CC[C@@]1(C)O)[C@@H](O)CO | – | 6.7 to 96 | 1.1 to 29.4 | – | –
4 | C=C1CC[C@H]2C(C)(C)CCC[C@]2(C)[C@H]1C[C@H](O)/C(C)=C/CO | – | 6.7 to 96 | 1.1 to 29.4 | – | –
5 | CO[C@@H]1CC(=O)[C@]2(C)[C@H]3CC[C@]4(C)[C@@H]([C@@](C)(O)[C@H]5CC(C)=C(C)C(=O)O5)C[C@H](OC(C)=O)[C@]4(O)[C@@H]3C[C@H]3O[C@]32C1 | Active | 6.7 to 96 | – | – | –
6 | C=C(C)C(C)(O)CC[C@@H](C)[C@H]1CC[C@H]2[C@@H]3CC=C4C[C@@H](O)CC[C@]4(C)[C@H]3CC[C@]12C (stereo partly drawn) | Active | – | – | 24 | –
7 | C=C(CC[C@@H]1[C@@]2(C)CCCC(C)(C)[C@@H]2CC[C@@]1(C)O)[C@H](O)CO | – | 6.7 to 96 | 1.1 to 29.4 | – | –
8 | C=C1CC[C@H]2C(C)(C)CCC[C@]2(C)[C@H]1Cc1occc1C | – | – | 1.1 to 29.4 | 57.5 | 64.4
9 | C=C1CC[C@H]2C(C)(C)CCC[C@]2(C)[C@H]1CC(=O)/C(C)=C/CO | – | 6.7 to 96 | 1.1 to 29.4 | – | –
10 | C/C(=C\CO)CC[C@@H]1[C@@]2(C)CCCC(C)(C)[C@@H]2CC[C@@]1(C)O | – | 6.7 to 96 | 1.1 to 29.4 | – | –
11 | C=C1CC[C@H]2C(C)(C)CCC[C@]2(C)[C@H]1C[C@H](O[C@@H]1O[C@H](COC(C)=O)[C@@H](OC(C)=O)[C@H](OC(C)=O)[C@H]1OC(C)=O)/C(C)=C/COC(=O)CC(C)C | Active | 6.7 to 96 | – | – | –
12 | CC(=O)O[C@H]1C[C@H]([C@@](C)(O)[C@H]2CC(C)=C(C)C(=O)O2)[C@@]2(C)CC[C@H]3[C@@H](C[C@H]4O[C@]45CC=CC(=O)[C@]35C)[C@@]12O | Active | 6.7 to 96 | – | – | –
13 | C=C1CC[C@H]2C(C)(C)CCC[C@]2(C)[C@H]1C[C@@H](O)/C(C)=C/CO | – | 6.7 to 96 | 1.1 to 29.4 | – | –
14 | CC(=O)O[C@H]1C[C@H]([C@@](C)(O)[C@H]2CC(C)=C(C)C(=O)O2)[C@@]2(C)CC[C@H]3[C@@H](C[C@@H](O)[C@@]4(Cl)CC=CC(=O)[C@]34C)[C@@]12O | Active | 6.7 to 96 | – | – | –
15 | C=C1CC[C@H]2C(C)(C)CCC[C@]2(C)[C@H]1CC/C(=C/CO)CO | Active | – | – | 33.9 | –
16 | C=C1CC[C@H]2C(C)(C)CCC[C@]2(C)[C@H]1C[C@H](O[C@@H]1O[C@H](CO)[C@@H](O)[C@H](O)[C@H]1O)/C(C)=C/CO | – | 6.7 to 96 | 1.1 to 29.4 | – | –
